# Experimental data taken from ChEMBL document CHEMBL3616436, “Synthesis, cytotoxicity and antimicrobial activity of thiourea derivatives incorporating 3-(trifluoromethyl)phenyl moiety” (Eur J Med Chem, 2015).
# System: Mycobacterium tuberculosis
# Assay: Antimycobacterial activity against p-aminosalicylic acid/isonicotinic acid hydrazide/etambutol/rifampicin-resistant Mycobacterium tuberculosis Spec. 210
# Assay type: functional
# Summary of the method: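 Classical test-tube successive-dilution method in Youmans' modification of Proskauer and Beck liquid medium with 10% bovine serum. Inoculum came from 14-day cultures. DMSO stock was 10 mg/mL, diluted geometrically in medium. Tubes were incubated at 37 °C. Concentrations tested were 3.1, 6.2, 12.5, 25, 50 and 100 µg/ml. MIC is the minimum concentration inhibiting growth relative to compound-free tubes.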
row,Structure (SMILES),MIC [µg/mL]
1,O=C(NC(=S)Nc1cccc(C(F)(F)F)c1)c1ccccc1,> 100
2,C=C(C)CNC(=S)Nc1cccc(C(F)(F)F)c1,> 100
3,FC(F)(F)c1cccc(NC(=S)NC2CCCCC2)c1,> 100
4,FC(F)(F)c1cccc(NC(=S)Nc2ccccc2)c1,50
5,COc1cccc(NC(=S)Nc2cccc(C(F)(F)F)c2)c1,> 100
6,CSCCCNC(=S)Nc1cccc(C(F)(F)F)c1,50
7,Fc1ccccc1NC(=S)Nc1cccc(C(F)(F)F)c1,100
8,FC(F)(F)c1cccc(NC(S)=Nc2ccc(Cl)c(Cl)c2)c1,50
9,N#Cc1ccc(NC(=S)Nc2cccc(C(F)(F)F)c2)cc1,> 100
10,FC(F)(F)c1cccc(NC(=S)Nc2ccc(Cl)cc2)c1,> 100
11,FC(F)(F)c1cccc(NC(=S)NCc2ccco2)c1,> 100
12,FC(F)(F)c1cccc(NC(=S)Nc2cccc(Br)c2)c1,100
13,NNC(=O)c1ccncc1 [ISONIAZID],6.25
14,Fc1ccc(NC(=S)Nc2cccc(C(F)(F)F)c2)cc1Cl,50
15,FC(F)(F)c1cccc(NC(=S)Nc2cccc(Cl)c2)c1,100
16,CCCCc1ccc(NC(=S)Nc2cccc(C(F)(F)F)c2)c(C)c1,50
17,Fc1cccc(NC(=S)Nc2cccc(C(F)(F)F)c2)c1,25
18,CCOC(=O)c1ccc(NC(=S)Nc2cccc(C(F)(F)F)c2)cc1,> 100
19,Fc1ccc(NC(=S)Nc2cccc(C(F)(F)F)c2)cc1,25
20,CCNC(=S)Nc1cccc(C(F)(F)F)c1,> 100
21,FC(F)(F)c1cccc(NC(S)=NCc2ccccc2)c1,25
22,Cc1ccc(NC(=S)Nc2cccc(C(F)(F)F)c2)cc1Cl,> 100
23,O=[N+]([O-])c1ccc(NC(=S)Nc2cccc(C(F)(F)F)c2)cc1,50
24,COC(=O)c1ccccc1NC(=S)Nc1cccc(C(F)(F)F)c1,> 100
25,FC(F)(F)c1cccc(NC(=S)NCCc2ccccc2)c1,50
